How the values were obtained:
[1] = system: Escherichia coli; test: Evaluated for percent inhibition against N-acetyl-L-[14C] phenylalanylpuromycin formation at 8e-4M; type: functional
How it was run: (§1)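 Cell-free puromycin reaction with E. coli MRE-600 70S ribosomes (NH4Cl-washed, 4.0 A260 units) in 0.1 mL containing 0.05 M Tris-HCl pH 7.4, 0.1 M NH4Cl, 0.01 M MgCl2, 10 μg poly(U), 0.20 A260 unit N-Ac-[14C]Phe-tRNA, puromycin and inhibitor. Incubated at 37 °C for 30 min. Product extracted into ethyl acetate and counted by scintillation. Single-point inhibition was read at 8×10^-4 M.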

[2] = Dissociation constant (pKa); type: physicochemical
[3] = Evaluated for the inhibition constant determined from the Dixon and slope vs. inhibitor concentration plots; type: functional, Escherichia coli
How it was run: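 Ki values came from the E. coli MRE-600 70S ribosome puromycin reaction, using poly(U), N-Ac-[14C]Phe-tRNA and puromycin in Tris-HCl pH 7.4 with NH4Cl and MgCl2, at 37 °C for 30 min. Inhibitor concentration was varied. Ethyl acetate-extracted product was counted by scintillation. Ki was derived from Dixon plots built by linear regression and from slope versus inhibitor concentration plots.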

[4] = system: Escherichia coli; test: Evaluated for the concentration required for a 50% inhibition of N-acetyl-L-[14C] phenylalanylpuromycin formation; type: functional; how it was run: as §1
[5] = system: Escherichia coli; test: Generation rate constant […] obtained from the inhibition of growth of Escherichia coli cells; type: organism-based

Structure (SMILES)	inhibition [1] [%]	pKa [2]	Ki [3] [µM]	ID50 [4] [µM]	Log k [5]
O=C(NC(CO)C(O)c1ccc([N+](=O)[O-])cc1)c1ccco1 (configuration not stated)	10	3.12	–	–	–
CS(=O)(=O)NC(CO)C(O)c1ccc([N+](=O)[O-])cc1 (configuration not stated)	–	-0.6	1.1	200	–
O=C(N[C@H](CO)[C@H](O)c1ccc([N+](=O)[O-])cc1)C(Cl)Cl [CHLORAMPHENICOL]	–	1.29	1.6	30	–
O=C(CO)NC(CO)C(O)c1ccc([N+](=O)[O-])cc1 (configuration not stated)	10	3.83	–	–	–
CCCC(=O)NC(CO)C(O)c1ccc([N+](=O)[O-])cc1 (configuration not stated)	34	4.82	–	–	0.71
CC(=O)NC(CO)C(O)c1ccc([N+](=O)[O-])cc1 (configuration not stated)	34	4.76	–	–	0.48
N#CCC(=O)NC(CO)C(O)c1ccc([N+](=O)[O-])cc1 (configuration not stated)	–	2.43	1.7	350	0.14
O=C(CCl)NC(CO)C(O)c1ccc([N+](=O)[O-])cc1 (configuration not stated)	–	2.86	27	500	1.71
O=C(NC(CO)C(O)c1ccc([N+](=O)[O-])cc1)C1CC1 (configuration not stated)	20	4.83	–	–	–
O=C(CF)NC(CO)C(O)c1ccc([N+](=O)[O-])cc1 (configuration not stated)	27	2.66	–	–	1.16
O=C(NC(CO)C(O)c1ccc([N+](=O)[O-])cc1)C(Br)Br (configuration not stated)	–	–	1	70	1.84
[N-]=[N+]=NCC(=O)NC(CO)C(O)c1ccc([N+](=O)[O-])cc1 (configuration not stated)	60	3.03	22	–	–
O=C(NC(CO)C(O)c1ccc([N+](=O)[O-])cc1)C(Cl)(Cl)Cl (configuration not stated)	–	0.65	3	250	0.75
CCC(=O)NC(CO)C(O)c1ccc([N+](=O)[O-])cc1 (configuration not stated)	39	4.88	–	–	–
O=[N+]([O-])c1ccc(C(O)C(CO)NP(=O)(O)CCl)cc1 (configuration not stated)	10	1.4	–	–	–
O=C(NC(CO)C(O)c1ccc([N+](=O)[O-])cc1)C1CCC1 (configuration not stated)	10	4.79	–	–	–
O=CNC(CO)C(O)c1ccc([N+](=O)[O-])cc1 (configuration not stated)	10	3.77	–	–	–
